Experimental data reported in ChEMBL document CHEMBL1140710, “Structure-activity relationships of cyclic lactam analogues of alpha-melanocyte-stimulating hormone (alpha-MSH) targeting the human melanocortin-3 receptor” (J Med Chem, 2008).

Key:
[1] = biological target: T1, Melanocyte-stimulating hormone receptor (Homo sapiens, UniProt Q01726); test: Displacement of [125I][Nle4,D-Phe7]alpha-MSH from human MC1 receptor expressed in HEK293 cells; assay type: cell-based
Outline: (§1)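 Whole stably transfected HEK293 cells seeded 48 h before assay at 50000 cells/well. Binding buffer: MEM, 25 mM HEPES pH 7.4, 0.2% BSA, 1 mM 1,10-phenanthroline, leupeptin, bacitracin. Cells washed, lysed with NaOH/Triton X-100, gamma-counted. IC50 is mean of two triplicate experiments.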
Target sequence in this assay (Q01726 whole entry): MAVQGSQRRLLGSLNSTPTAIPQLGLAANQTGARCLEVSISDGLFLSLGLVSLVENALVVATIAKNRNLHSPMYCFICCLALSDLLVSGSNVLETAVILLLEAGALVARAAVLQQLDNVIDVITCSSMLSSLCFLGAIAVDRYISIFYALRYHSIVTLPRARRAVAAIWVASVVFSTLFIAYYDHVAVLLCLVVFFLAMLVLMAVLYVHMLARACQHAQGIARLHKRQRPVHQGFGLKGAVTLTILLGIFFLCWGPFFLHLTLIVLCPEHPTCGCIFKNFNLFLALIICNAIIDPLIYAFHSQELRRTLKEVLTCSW

[2] = biological target: T2, Melanocortin receptor 3 (Homo sapiens, UniProt P41968); test: biochemical; assay type: cell-based, HEK293
[3] = biological target: T3, Melanocortin receptor 4 (Homo sapiens, UniProt P32245); test: biochemical; assay type: cell-based, HEK293
[4] = biological target: T1, Melanocyte-stimulating hormone receptor; test: Agonist activity at human MC1 receptor expressed in HEK293 cells assessed as intracellular cAMP accumulation; assay type: functional, cell-based
Outline: (§2)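 Stably transfected HEK293 cells seeded 48 h before assay at 50000 cells/well. Cells preincubated 1 min at 37 °C in Earle's balanced salt solution with 0.5 mM IBMX, then exposed to varying peptide concentrations for 3 min at 37 °C. Cells boiled 7 min, cAMP quantified by [3H]cAMP/PKA competition against a standard curve.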
Target sequence in this assay (Q01726 whole entry): as above

[5] = biological target: T4, Melanocortin receptor 5 (Homo sapiens, UniProt P33032); test: Displacement of [125I][Nle4,D-Phe7]alpha-MSH from human MC5 receptor expressed in HEK293 cells; assay type: cell-based; outline: as §1
[6] = biological target: T4, Melanocortin receptor 5; test: Agonist activity at human MC5 receptor expressed in HEK293 cells assessed as intracellular cAMP accumulation; assay type: functional, cell-based
Outline: (§3)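 HEK293 cells stably transfected with the receptor, seeded 48 h ahead at 50000 cells/well. Preincubated 1 min at 37 °C in Earle's balanced salt solution with 0.5 mM IBMX, then exposed to peptide for 3 min at 37 °C. cAMP measured by [3H]cAMP/PKA competition against a standard curve.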

[7] = biological target: T2, Melanocortin receptor 3; test: Antagonist activity at human MC3 receptor expressed in HEK293 cells assessed as inhibition of MT2 induced intracellular cAMP accumulation; assay type: functional, cell-based; conditions: for Kb: read-out: pA2 (converted)
[8] = biological target: T1, Melanocyte-stimulating hormone receptor; test: Agonist activity at human MC1 receptor expressed in HEK293 cells assessed as intracellular cAMP accumulation at 10 uM relative to MT2; assay type: functional, cell-based
Outline: (§4)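 Stably transfected HEK293 cells seeded 48 h before assay at 50000 cells/well. Cells preincubated 1 min at 37 °C in Earle's balanced salt solution with 0.5 mM IBMX, then exposed to 10 μM peptide for 3 min at 37 °C. Cells boiled 7 min, cAMP measured by [3H]cAMP/PKA competition with a standard curve. Result expressed as percent of cAMP produced by 10 μM MT-II.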
Target sequence in this assay (Q01726 whole entry, looked up): as the sequence (Q01726 whole entry) above

[9] = biological target: T2, Melanocortin receptor 3; test: Agonist activity at human MC3 receptor expressed in HEK293 cells assessed as intracellular cAMP accumulation at 10 uM relative to MT2; assay type: functional, cell-based; outline: as §4
[10] = biological target: T3, Melanocortin receptor 4; test: Agonist activity at human MC4 receptor expressed in HEK293 cells assessed as intracellular cAMP accumulation at 10 uM relative to MT2; assay type: functional, cell-based; outline: as §4
[11] = biological target: T4, Melanocortin receptor 5; test: Agonist activity at human MC5 receptor expressed in HEK293 cells assessed as intracellular cAMP accumulation at 10 uM relative to MT2; assay type: functional, cell-based; outline: as §4
[12] = biological target: T1, Melanocyte-stimulating hormone receptor; test: Agonist activity at human MC1 receptor expressed in HEK293 cells assessed as intracellular cAMP accumulation at 10 uM; assay type: functional, cell-based; outline: as §4
Target sequence in this assay (Q01726 whole entry, looked up): as the sequence (Q01726 whole entry) above

[13] = biological target: T2, Melanocortin receptor 3; test: Agonist activity at human MC3 receptor expressed in HEK293 cells assessed as intracellular cAMP accumulation at 10 uM; assay type: functional, cell-based; outline: as §4
[14] = biological target: T3, Melanocortin receptor 4; test: Agonist activity at human MC4 receptor expressed in HEK293 cells assessed as intracellular cAMP accumulation at 10 uM; assay type: functional, cell-based; outline: as §4
[15] = biological target: T4, Melanocortin receptor 5; test: Agonist activity at human MC5 receptor expressed in HEK293 cells assessed as intracellular cAMP accumulation at 10 uM; assay type: functional, cell-based; outline: as §4
[16] = biological target: T2, Melanocortin receptor 3; test: Agonist activity at human MC3 receptor expressed in HEK293 cells assessed as intracellular cAMP accumulation; assay type: functional, cell-based; outline: as §2
[17] = biological target: T3, Melanocortin receptor 4; test: Agonist activity at human MC4 receptor expressed in HEK293 cells assessed as intracellular cAMP accumulation; assay type: functional, cell-based; outline: as §3
[18] = biological target: T4, Melanocortin receptor 5; test: Antagonist activity at human MC5 receptor expressed in HEK293 cells assessed as inhibition of MT2 induced intracellular cAMP accumulation; assay type: functional, cell-based; conditions: read-out: pA2 (converted)

T4 sequence (P33032 whole entry): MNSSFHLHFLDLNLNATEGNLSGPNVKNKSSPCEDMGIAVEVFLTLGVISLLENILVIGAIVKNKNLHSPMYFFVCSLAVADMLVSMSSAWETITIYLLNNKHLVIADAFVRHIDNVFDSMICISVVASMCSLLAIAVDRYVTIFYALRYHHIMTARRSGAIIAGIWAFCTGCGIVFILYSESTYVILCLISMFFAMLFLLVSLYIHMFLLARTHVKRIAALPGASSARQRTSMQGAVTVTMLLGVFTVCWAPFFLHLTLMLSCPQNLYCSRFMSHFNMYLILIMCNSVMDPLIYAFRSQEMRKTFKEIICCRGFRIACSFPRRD
T3 sequence (P32245 whole entry): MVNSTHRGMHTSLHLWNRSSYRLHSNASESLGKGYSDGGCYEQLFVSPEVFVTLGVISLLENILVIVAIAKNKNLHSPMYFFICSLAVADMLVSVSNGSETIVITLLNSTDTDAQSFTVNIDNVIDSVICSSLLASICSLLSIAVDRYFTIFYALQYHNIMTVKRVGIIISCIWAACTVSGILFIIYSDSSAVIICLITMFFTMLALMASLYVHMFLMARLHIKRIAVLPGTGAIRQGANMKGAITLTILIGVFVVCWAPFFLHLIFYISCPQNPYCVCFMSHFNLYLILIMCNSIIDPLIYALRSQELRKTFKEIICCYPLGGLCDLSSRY
T2 sequence (P41968 whole entry): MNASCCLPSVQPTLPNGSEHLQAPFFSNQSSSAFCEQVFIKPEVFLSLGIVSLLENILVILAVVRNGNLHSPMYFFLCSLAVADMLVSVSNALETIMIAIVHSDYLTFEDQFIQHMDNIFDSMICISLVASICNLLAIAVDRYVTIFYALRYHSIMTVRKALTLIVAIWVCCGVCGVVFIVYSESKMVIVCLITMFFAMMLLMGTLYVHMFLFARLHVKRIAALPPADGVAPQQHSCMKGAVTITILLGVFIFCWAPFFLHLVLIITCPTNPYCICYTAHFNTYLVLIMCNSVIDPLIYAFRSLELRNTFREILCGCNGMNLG

SMILES | IC50 [1] [nM] | IC50 [2] [nM] | IC50 [3] [nM] | EC50 [4] [nM] | IC50 [5] [nM] | Activity [8] [%] | Activity [9] [%] | Activity [10] [%] | Activity [11] [%] | Activity [12] [%] | Activity [13] [%] | Activity [14] [%] | Activity [15] [%] | EC50 [16] [nM] | EC50 [6] [nM] | Kb [7] [nM] | Ki ([2]; hek293) [nM] | pA2 ([7]; hek293) | EC50 [17] [nM] | Kb [18] [nM]
NC(=O)[C@@H]1CCCCNC(=O)c2nccnc2C(=O)N[C@H](Cc2ccc3ccccc3c2)C(=O)N[C@@H](CCCN=C(N)N)C(=O)N[C@@H](Cc2c[nH]c3ccccc23)C(=O)N1 | 707 | 23 | > 1000 | > 3000 | 230 |  |  |  |  |  |  |  |  |  |  |  |  |  |  | 
NC(=O)[C@@H]1CCCCNC(=O)CCCC(=O)N2CCC[C@H]2C(=O)N[C@H](Cc2ccc3ccccc3c2)C(=O)N[C@@H](CCCN=C(N)N)C(=O)N[C@@H](Cc2c[nH]c3ccccc23)C(=O)N1 | > 10000 | 11 | 330 |  | 27 |  |  |  |  |  |  |  |  |  | 23 | 0.158 |  |  |  | 
N=C(N)NCCC[C@@H]1NC(=O)[C@@H](Cc2ccccc2)NC(=O)c2cccc(n2)C(=O)NCCCC[C@@H](C(N)=O)NC(=O)[C@H](Cc2c[nH]c3ccccc23)NC1=O | > 10000 | > 10000 | > 10000 | > 1000 | > 10000 | 15 | 0 | 0 | 0 |  | 0 | 0 | 0 |  |  |  |  |  |  | 
N=C(N)NCCC[C@@H]1NC(=O)[C@@H](Cc2ccccc2)NC(=O)c2nccnc2C(=O)NCCCC[C@@H](C(N)=O)NC(=O)[C@H](Cc2c[nH]c3ccccc23)NC1=O | 412 | 1100 | > 10000 | > 10000 | > 10000 | 60 | 70 | 0 | 0 |  |  | 0 | 0 | 27 |  |  |  |  |  | 
NC(=O)[C@@H]1CCCCNC(=O)CC[C@H](N)C(=O)N[C@@H](Cc2cnc[nH]2)C(=O)N[C@H](Cc2ccc3ccccc3c2)C(=O)N[C@@H](CCCN=C(N)N)C(=O)N[C@@H](Cc2c[nH]c3ccccc23)C(=O)N1 |  |  |  |  |  |  |  |  |  |  |  |  |  |  |  |  | 5.9 | 10.6 |  | 
CCCC[C@@H]1NC(=O)CCC(=O)NCCCC[C@@H](C(N)=O)NC(=O)[C@H](Cc2c[nH]c3ccccc23)NC(=O)[C@H](CCCN=C(N)N)NC(=O)[C@@H](Cc2ccccc2)NC1=O | > 10000 | 84 | 930 |  | 520 |  |  |  |  |  |  |  |  |  | > 1000 |  |  |  |  | 
NC(=O)[C@@H]1CCCCNC(=O)CCCC(=O)N2CCC[C@H]2C(=O)N[C@H](Cc2ccccc2)C(=O)N[C@@H](CCCN=C(N)N)C(=O)N[C@@H](Cc2c[nH]c3ccccc23)C(=O)N1 | > 10000 | 385 | > 1000 |  | 870 |  |  |  |  |  |  |  |  | 29 | 570 |  |  |  | > 2000 | 
CCCC[C@@H]1NC(=O)CCC(=O)NCCCC[C@@H](C(N)=O)NC(=O)[C@H](Cc2c[nH]c3ccccc23)NC(=O)[C@H](CCCN=C(N)N)NC(=O)[C@@H](Cc2ccc3ccccc3c2)NC1=O | 2000 | 12 | 300 | > 1000 | 17 |  |  |  |  |  |  |  |  |  |  | 5.01 |  |  |  | 2

The next lines start with results.

IC50 [1] [nM] | IC50 [2] [nM] | IC50 [3] [nM] | EC50 [4] [nM] | IC50 [5] [nM] | Activity [8] [%] | Activity [9] [%] | Activity [10] [%] | Activity [11] [%] | Activity [12] [%] | Activity [13] [%] | Activity [14] [%] | Activity [15] [%] | EC50 [16] [nM] | SMILES | EC50 [6] [nM] | Kb [7] [nM] | Ki ([2]; hek293) [nM] | pA2 ([7]; hek293) | EC50 [17] [nM] | Kb [18] [nM]
 |  |  |  |  | 0 | 0 | 0 | 0 | 0 | 0 | 0 | 0 |  | N=C(N)NCCC[C@@H]1NC(=O)[C@@H](Cc2ccc3ccccc3c2)NC(=O)c2cccc(n2)C(=O)NCCCC[C@@H](C(N)=O)NC(=O)[C@H](Cc2c[nH]c3ccccc23)NC1=O |  |  |  |  |  | 
 |  |  |  |  | 55 | 0 | 0 | 0 |  | 0 | 0 | 0 |  | N=C(N)NCCC[C@@H]1NC(=O)[C@@H](Cc2ccc3ccccc3c2)NC(=O)c2nccnc2C(=O)NCCCC[C@@H](C(N)=O)NC(=O)[C@H](Cc2c[nH]c3ccccc23)NC1=O |  |  |  |  |  | 
> 10000 | > 1000 | 160 |  | 790 | 0 | 80 | 0 | 0 | 0 |  | 0 | 0 | 100 | N=C(N)NCCC[C@@H]1NC(=O)[C@@H](Cc2ccccc2)NC(=O)[C@@H]2CCCN2C(=O)/C=C\C(=O)NCCCC[C@@H](C(N)=O)NC(=O)[C@H](Cc2c[nH]c3ccccc23)NC1=O |  |  |  |  |  | 
410 | 32 | 430 | > 5000 | 210 | 80 | 0 | 0 | 0 |  | 0 | 0 | 0 |  | N=C(N)NCCC[C@@H]1NC(=O)[C@@H](Cc2ccc3ccccc3c2)NC(=O)[C@@H]2CCCN2C(=O)c2ccccc2C(=O)NCCCC[C@@H](C(N)=O)NC(=O)[C@H](Cc2c[nH]c3ccccc23)NC1=O |  |  |  |  |  | 
> 10000 | > 1000 | 777 |  | > 1000 | 0 | 100 | 0 | 0 | 0 |  | 0 | 0 | 95 | N=C(N)NCCC[C@@H]1NC(=O)[C@@H](Cc2ccccc2)NC(=O)[C@@H]2CCCN2C(=O)c2ccccc2C(=O)NCCCC[C@@H](C(N)=O)NC(=O)[C@H](Cc2c[nH]c3ccccc23)NC1=O |  |  |  |  |  | 
> 10000 | > 1000 | > 1000 |  | > 10000 |  |  |  |  |  |  |  |  |  | NC(=O)[C@@H]1CCCCNC(=O)c2cccc(n2)C(=O)N[C@H](Cc2ccc3ccccc3c2)C(=O)N[C@@H](CCCN=C(N)N)C(=O)N[C@@H](Cc2c[nH]c3ccccc23)C(=O)N1 |  |  |  |  |  | 
> 10000 | 20 | 520 |  | 120 | 0 | 0 | 0 | 0 | 0 | 0 | 0 | 0 |  | N=C(N)NCCC[C@@H]1NC(=O)[C@@H](Cc2ccc3ccccc3c2)NC(=O)[C@@H]2CCCN2C(=O)/C=C\C(=O)NCCCC[C@@H](C(N)=O)NC(=O)[C@H](Cc2c[nH]c3ccccc23)NC1=O |  |  |  |  |  | 
